We go through 9 compounds from PubChem BioAssay AID1736 (Vanderbilt High Throughput Screening Facility, 2009).

Inconclusive results are not listed. Activity calls are given as the source filed them.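 How the source made its calls: active means dose curve converging in at least two of three replicates, whether well supported or a less certain trend; inactive means fewer than two replicates with a converged curve.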

For orientation: EC50 means the midpoint of the concentration-response curve.

Chain of Solute carrier family 12 member 5 (Homo sapiens) (Q9H2X9 whole entry, looked up): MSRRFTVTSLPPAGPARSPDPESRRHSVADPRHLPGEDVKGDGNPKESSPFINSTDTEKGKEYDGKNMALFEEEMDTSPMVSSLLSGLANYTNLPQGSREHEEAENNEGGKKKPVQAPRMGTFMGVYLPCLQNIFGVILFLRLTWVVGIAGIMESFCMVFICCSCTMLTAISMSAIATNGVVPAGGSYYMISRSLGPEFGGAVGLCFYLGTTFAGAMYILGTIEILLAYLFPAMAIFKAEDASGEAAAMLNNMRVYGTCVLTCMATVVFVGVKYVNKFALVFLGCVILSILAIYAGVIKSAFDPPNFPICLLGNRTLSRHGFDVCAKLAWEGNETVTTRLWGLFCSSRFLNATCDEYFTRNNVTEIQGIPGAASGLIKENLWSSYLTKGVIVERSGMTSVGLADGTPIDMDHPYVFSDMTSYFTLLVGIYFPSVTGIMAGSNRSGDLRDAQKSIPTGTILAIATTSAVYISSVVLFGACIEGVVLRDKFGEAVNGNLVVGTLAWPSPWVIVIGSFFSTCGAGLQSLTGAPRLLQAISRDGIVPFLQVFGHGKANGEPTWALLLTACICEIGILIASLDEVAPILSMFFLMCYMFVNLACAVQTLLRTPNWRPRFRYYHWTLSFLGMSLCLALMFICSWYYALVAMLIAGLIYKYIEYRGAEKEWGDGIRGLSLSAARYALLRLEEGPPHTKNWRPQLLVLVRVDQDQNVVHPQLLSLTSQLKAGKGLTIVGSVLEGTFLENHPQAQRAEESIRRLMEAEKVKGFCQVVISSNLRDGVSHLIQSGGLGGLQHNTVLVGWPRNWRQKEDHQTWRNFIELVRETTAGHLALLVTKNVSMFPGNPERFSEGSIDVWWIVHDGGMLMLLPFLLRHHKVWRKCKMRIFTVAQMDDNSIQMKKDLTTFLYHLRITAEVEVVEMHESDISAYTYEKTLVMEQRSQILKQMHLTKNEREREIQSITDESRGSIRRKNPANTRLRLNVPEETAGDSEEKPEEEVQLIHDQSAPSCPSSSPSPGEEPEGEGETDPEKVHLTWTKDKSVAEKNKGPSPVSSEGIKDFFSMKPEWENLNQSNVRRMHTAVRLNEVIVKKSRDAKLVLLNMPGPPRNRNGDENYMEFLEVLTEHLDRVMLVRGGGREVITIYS

The test deals with Solute carrier family 12 member 5 (Homo sapiens) (UniProt Q9H2X9). The test is described as follows: KCC2 modulator potency by thallium flux, dose response, cell-based, HEK293 KCC2, FluoZin-2 fluorescence (AID 1736). The essentials:
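test system = human embryonic kidney (HEK) cells expressing human KCC2 cotransporter | probe or stimulus = thallium-containing stimulus buffer for thallium flux | compound dosing = 11 points, 3-fold steps from 30 µM | signal = thallium-flux fluorescence, FluoZin-2, 480/540 nm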
As to `N#CC1=C(N)NC(SCc2ccccc2)=C(C#N)C12CCCCC2`, the EC50 entry was “inactive”.

For the compound `O=C(Nn1c(O)c(C=C2N=c3ccccc3=N2)sc1=S)c1ccccc1Cl`, the 50% effective concentration (EC50) is 117 nM.

Regarding `COc1ccccc1NC(=S)N=Nc1c(O)[nH]c2ccc(Br)cc12`, the half-maximal effective concentration (EC50) was 508 nM.

On to `O=C1C2Sc3[nH]c(=O)sc3C(c3ccccc3)C2C(=O)N1c1ccccc1` (centres undefined), for which the EC50 is 67.7 nM.

For `NC(=S)N=Nc1c(O)n(Cc2ccccc2)c2ccccc12`, the 50% effective concentration (EC50) was 427 nM.

`Cc1cccc(NC(=S)N=Nc2c(O)n(CN3CCOCC3)c3ccccc23)c1C`: the EC50 result was “inactive”.

As to `C/C(=N\NC(=O)c1ccc(Br)cc1)C1C(=O)c2ccccc2C1=O`, the EC50 entry was “inactive”.

For the compound `O=C(Nn1c(O)c(C=C2N=c3ccccc3=N2)sc1=S)c1ccccc1`, the EC50 entry was “inactive”.

As for `Cc1ccc(/C=C2\SC(=S)N(/N=C/c3cc([N+](=O)[O-])ccc3O)C2=O)o1`, the EC50 entry is “inactive”.
